Experimental data reported in paper PMC5914179 (Advanced functional materials, 2016).

Experiments:
[1] = target: thrombin (Homo sapiens, UniProt P00734); assay: Sensor cleavage during CaCl2-activated clotting of human plasma/serum; type: biochemical; details: control human plasma + CaCl2, PEG-T1Q sensor
[2] = target: recombinant human MMP9 (Homo sapiens, UniProt P14780); assay: In vitro cleavage assay; type: biochemical; details: inhibitor 5 μM final, ~100 nM MMP9, PEG-M1Q 1 μM by peptide
Procedure, shortened: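 Quenched fluorogenic PEG-peptide substrate at 1 × 10^-6 M by peptide, incubated with recombinant human MMP9 (≈100 × 10^-9 M working concentration), with or without MMP inhibitor. Fluorescence dequenching monitored over time on a microplate reader.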

Chain of recombinant human MMP9 (P14780 94-707): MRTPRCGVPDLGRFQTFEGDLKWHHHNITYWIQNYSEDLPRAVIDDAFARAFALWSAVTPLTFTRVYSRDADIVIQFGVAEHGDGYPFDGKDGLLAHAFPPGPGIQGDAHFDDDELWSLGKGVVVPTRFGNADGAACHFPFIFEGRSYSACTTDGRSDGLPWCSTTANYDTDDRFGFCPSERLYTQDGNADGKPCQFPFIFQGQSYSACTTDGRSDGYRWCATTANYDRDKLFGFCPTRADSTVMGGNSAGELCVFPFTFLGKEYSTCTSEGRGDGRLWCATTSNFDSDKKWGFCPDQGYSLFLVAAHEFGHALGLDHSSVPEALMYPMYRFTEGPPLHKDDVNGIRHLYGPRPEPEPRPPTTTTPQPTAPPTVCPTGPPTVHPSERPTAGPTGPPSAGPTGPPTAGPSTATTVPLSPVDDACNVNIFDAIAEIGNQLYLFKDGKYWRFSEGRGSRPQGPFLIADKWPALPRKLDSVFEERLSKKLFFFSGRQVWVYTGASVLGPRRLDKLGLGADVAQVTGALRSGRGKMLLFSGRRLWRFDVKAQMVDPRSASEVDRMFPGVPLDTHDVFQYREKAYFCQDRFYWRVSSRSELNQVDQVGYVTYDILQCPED

| effect of thrombin inhibitor on CaCl2-induced fluorescence increase of PEG-T1Q [1] | effect of MMP inhibitor on MMP9 proteolysis of PEG-M1Q [2] | SMILES |
| --- | --- | --- |
| eliminated the fluorescence increase | – | CC1CNc2c(cccc2S(=O)(=O)N[C@@H](CCCNC(=N)N)C(=O)N2CC[C@@H](C)C[C@@H]2C(=O)O)C1 (some centres unmarked) [Argatroban] |
| – | abrogated | CNC(=O)[C@@H](NC(=O)[C@H](CC(C)C)[C@H](O)C(=O)NO)C(C)(C)C [Marimastat] |
